Data set [1] in a line: Cmax in Trypanosoma cruzi infected BALB/c mouse model of acute Chagas disease at 50 mg/kg, po administered as single dose. Also on record: dose 50 mg/kg, route oral. It counts as ADME, organism-based. The note with it: in vivo. The essentials:
(§1)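 BALB/c females, 7–8 weeks, ~20 g, groups of three; single oral gavage at 50 mg/kg, given as a 10 mg/ml suspension in 20% (w/v) hydroxypropyl beta-cyclodextrin, 100 µL. Tail blood (40 µL) taken at timed intervals into heparinized capillaries. Plasma was separated, frozen and analysed later. Sampling ran to 5 hr. Values are averages from 3 mice.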

In data set [2] the test system is Mus musculus. The data set can be described thus: Toxicity in Trypanosoma cruzi Tulahuen infected BALB/c mouse model of acute Chagas disease assessed as incidence of side effects at 50 mg/kg, po administered twice daily 7 days after parasite infection for 21 days. Format: organism-based. Also on record: dose 50 mg/kg, route oral. The note with it: in vivo. The essentials: (§2)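 BALB/c females, 7–8 weeks, infected subcutaneously with 1 × 10^4 Tulahuen trypomastigotes; all were parasitemic by day 7. Groups of 6 were dosed by oral gavage twice daily on days 7–27 in 20% (w/v) hydroxypropyl beta-cyclodextrin, 100 µL per dose; vehicle group as control. Parasitemia was counted in 5 µL tail blood over 50 high-power fields through day 97. At day 100, 200 µL whole blood was tested by PCR.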

Data set [3] deals with Sterol 14-alpha demethylase (Trypanosoma cruzi (strain CL Brener)) (UniProt Q7Z1V1). As to the kind of experiment: Binding affinity to Trypanosoma cruzi lanosterol 14-alpha-demethylase expressed in Escherichia coli assessed as enzyme spectral change by difference spectroscopy.
Data set [4] addresses Sterol 14-alpha demethylase (Trypanosoma cruzi (strain CL Brener), UniProt Q7Z1V1). As to the kind of experiment: Binding affinity to Trypanosoma cruzi lanosterol 14-alpha-demethylase expressed in Escherichia coli assessed as equilibrium dissociation constant for enzyme-inhibitor complex by difference spectroscopy.
Data set [5] relates to Mus musculus. As to the kind of experiment: Toxicity in Trypanosoma cruzi Tulahuen infected BALB/c mouse model of acute Chagas disease assessed as mouse survival at 50 mg/kg, po administered twice daily 7 days after parasite infection for 21 days measured 100 days postinfection. Also on record: dose 50 mg/kg, route oral. The settings on record: in vivo, 2400 h. Format: organism-based. The procedure, abridged:
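Subcutaneous infection of female BALB/c mice (7–8 wk) with 1 × 10^4 Tulahuen trypomastigotes. Groups of 6 given oral gavage twice daily, days 7–27, in 20% (w/v) hydroxypropyl beta-cyclodextrin. Parasitemia followed by counting 50 high-power fields of 5 µL tail blood through day 97. Pre-morbid mice euthanized; survival and side effects recorded to termination at day 100.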

Data set [6] is described as follows: Tmax in Trypanosoma cruzi infected BALB/c mouse model of acute Chagas disease at 50 mg/kg, po administered as single dose. Also on record: dose 50 mg/kg, route oral. The settings on record: in vivo. Format: ADME, organism-based. The essentials:
as §1

Data set [7] has as its system Trypanosoma cruzi. The data set can be described thus: Antitrypanosomal activity against Trypanosoma cruzi Tulahuen amastigotes in mouse 3T3 cells by beta-galactosidase reporter gene assay. Format: functional, organism-based. The settings on record: NIH3T3. The essentials:
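Tulahuen strain (TCII lineage) grown as intracellular amastigotes in murine 3T3 fibroblasts in 96-well plates. EC50 determined from triplicate screens. Standard errors within assays stayed below 15%.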

Data set [8] in a line: Toxicity against mouse 3T3 cells by resazurin assay. It counts as cell-based. The settings on record: NIH3T3 cells. The essentials: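 Murine 3T3 fibroblasts screened separately from the parasites. Host-cell growth was quantified by resazurin read-out and EC50 determined.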
Data set [9] deals with Trypanosoma cruzi. As to the kind of experiment: Antitrypanosomal activity against Trypanosoma cruzi Tulahuen infected BALB/c mouse model of acute Chagas disease assessed as parasitemia burden in blood at 50 mg/kg, po administered twice daily 7 days after parasite infection for 21 days measured 100 days postinfection by PCR assay relative to untreated control. Format: functional, organism-based. Also on record: dose 50 mg/kg. The essentials:
as §2

A short description of data set [10]: AUC (0 to 5 hrs) in Trypanosoma cruzi infected BALB/c mouse model of acute Chagas disease at 50 mg/kg, po administered as single dose. It counts as ADME, organism-based. Also on record: dose 50 mg/kg, route oral. The note with it: in vivo. The essentials:
as §1

The nature of data set [11]: Half life in mouse at 30 mg/kg, po. The note with it: in vivo. It counts as ADME, organism-based. Also on record: dose 30 mg/kg, route oral.
The subject of data set [12] is Trypanosoma cruzi. The data set can be described thus: Antitrypanosomal activity against Trypanosoma cruzi infected mouse model of acute Chagas disease assessed as parasitemia burden in blood at 50 mg/kg, po administered twice daily for 14 days relative to untreated control. It counts as functional.
Data set [13] is described as follows: Plasma concentration in mouse at 30 mg/kg, po after 1 hr. Format: ADME, organism-based. Also on record: dose 30 mg/kg, route oral.
The test system of data set [14] is Trypanosoma cruzi. As to the kind of experiment: Antitrypanosomal activity against Trypanosoma cruzi Tulahuen infected BALB/c mouse model of acute Chagas disease assessed as parasitemia burden in blood at 20 mg/kg, po administered twice daily 7 days after parasite infection for 21 days measured 100 days postinfection by PCR assay relative to untreated control. It counts as functional, organism-based. Also on record: dose 20 mg/kg. The procedure, abridged:
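Female BALB/c mice (7–8 wk) infected s.c. with 1 × 10^4 Tulahuen trypomastigotes; blood parasites seen by day 7. Groups of 6 dosed by oral gavage twice daily, days 7–27, in 20% (w/v) hydroxypropyl beta-cyclodextrin vehicle. Vehicle group as control. Mice sacrificed at day 100; 200 µL whole blood tested by PCR for T. cruzi; scored as positive mice per group.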

Data set [15] is described as follows: Terminal half life in rat. Format: ADME, organism-based. The settings on record: in vivo, read-out: beta t1/2 (converted).
A short description of data set [16]: Terminal half life in mouse. Format: ADME, organism-based. The settings on record: in vivo, read-out: beta t1/2 (converted).

Molecules are shown by their SMILES. Calls of active or inactive are those of the source. The rule behind the calls is not given here. Bounds are passed on as bounds.

Sequence of Sterol 14-alpha demethylase (Q7Z1V1 whole entry): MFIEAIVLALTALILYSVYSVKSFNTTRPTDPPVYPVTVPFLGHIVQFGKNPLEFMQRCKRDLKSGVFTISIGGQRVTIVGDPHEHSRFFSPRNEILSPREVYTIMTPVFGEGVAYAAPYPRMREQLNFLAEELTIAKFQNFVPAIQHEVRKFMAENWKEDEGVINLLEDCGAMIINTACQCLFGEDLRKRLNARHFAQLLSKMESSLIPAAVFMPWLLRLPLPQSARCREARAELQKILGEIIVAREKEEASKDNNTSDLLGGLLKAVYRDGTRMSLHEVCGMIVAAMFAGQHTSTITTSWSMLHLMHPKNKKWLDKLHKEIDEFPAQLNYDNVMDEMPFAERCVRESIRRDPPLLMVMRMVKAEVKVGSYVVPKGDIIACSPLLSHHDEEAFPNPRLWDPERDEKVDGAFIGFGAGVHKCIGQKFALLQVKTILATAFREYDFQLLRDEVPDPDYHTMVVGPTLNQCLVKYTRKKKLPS
Sequence of Sterol 14-alpha demethylase (Trypanosoma cruzi (strain CL Brener)) (Q7Z1V1 whole entry, looked up): as the sequence (Q7Z1V1 whole entry) above

As for `Nc1cc(-c2ccccc2)ccc1Cn1cncc1CNc1ccc(Cl)c(-c2ccccc2)c1`, in data set [1], the Cmax amounted to 2400 ng/mL. Besides, the Activity entry in the data set with Mus musculus [2] and with Mus musculus [5] was “Non-toxic” each time. In addition, the result in data set [3] was Active. The Kd in data set [4] is less than 2200 nM. Moreover, the Tmax in data set [6] worked out at 0.8 h. Further, the EC50 is 1.2 nM in the data set with Trypanosoma cruzi [7] and more than 1000 nM in data set [8]. In addition, the outcome in the data set on Trypanosoma cruzi [9] was inactive. The molecule further returned an AUC(0-t) at 4 h in [10] of 6300 ng·h/mL.

Consider `c1ccc(-c2ccc(Cn3cncc3CNc3ccc(-c4nc5ccccc5s4)c(-c4ccccc4)c3)cc2)cc1`, for which, in [11], the half-life is 4 h. Moreover, the Activity with Trypanosoma cruzi [12] is recorded as 1%. The concentration at 1 h in data set [13] was found to be 16 µM. Also, the EC50 is 7 nM in the data set with Trypanosoma cruzi [7] and more than 1000 nM in data set [8].

Take `N#Cc1ccc(NCc2cncn2Cc2ccc(-c3ccccc3)cc2N)cc1-c1ccccc1`: the EC50 with Trypanosoma cruzi [7] is 1.5 nM; in [8] it was more than 1000 nM.

As for `CCOC(=O)c1ccc(NCc2cncn2Cc2ccc(-c3ccccc3)cc2)cc1-c1ccccc1`, the results for the half-maximal effective concentration (EC50) (with Trypanosoma cruzi [7]; in data set [8]) were 10 nM and more than 10000 nM, respectively.

On to `Nc1cc(-c2ccccc2)ccc1Cn1cncc1CNc1ccc(-c2nc3ccccc3s2)c(-c2ccccc2)c1`, for which the Cmax in [1] turned out to be 7200 ng/mL. For the same molecule, the Activity result in the data set on Mus musculus [2] and in the data set with Mus musculus [5] was “Non-toxic” in each case. Further, the result (in data set [3]; in the data set with Trypanosoma cruzi [14]) was Active. Also, the Kd in data set [4] was less than 2200 nM. For the same molecule, the Tmax in data set [6] is 1.7 h. Besides, the EC50 is 0.4 nM in the data set with Trypanosoma cruzi [7] and more than 1000 nM in data set [8]. Besides, the AUC(0-t) at 4 h in [10] amounted to 28700 ng·h/mL.

`COC(=O)c1ccc(NCc2cncn2Cc2ccc(Br)cc2)cc1-c1ccccc1`: the 50% effective concentration (EC50) was 20 nM in the data set with Trypanosoma cruzi [7] and more than 10000 nM in data set [8].

Regarding `O=C(c1ccc(NCc2cncn2Cc2ccc(-c3ccccc3)cc2)cc1-c1ccccc1)N1CCCCC1`, the results for the EC50 (with Trypanosoma cruzi [7]; in data set [8]) were 24 nM and more than 1000 nM, respectively.

Turning to `COC(=O)c1ccc(NCc2cncn2Cc2ccc(N)cc2)cc1-c1ccccc1`, the values for the EC50 (in the data set on Trypanosoma cruzi [7]; in data set [8]) were 250 nM and more than 10000 nM, respectively.

As to `COC(=O)c1ccc(NCc2cncn2Cc2cccc(C#N)c2)cc1-c1ccccc1`, the EC50 in the data set with Trypanosoma cruzi [7] was 100 nM; in data set [8], more than 10000 nM.

Consider `c1ccc(Cn2cncc2CNc2cccc(-c3cccnc3)c2)cc1`, for which the EC50 in the data set with Trypanosoma cruzi [7] is 600 nM; in [8], more than 1000 nM.

`O=C(OC1CCCCC1)c1ccc(NCc2cncn2Cc2ccc(-c3ccccc3)cc2)cc1-c1ccccc1`: the EC50 in the data set with Trypanosoma cruzi [7] is 10 nM; in data set [8], more than 10000 nM.

For the molecule `c1ccc(-c2ccc(Cn3cncc3CNc3ccc(-c4ccccc4)c(-c4ccccc4)c3)cc2)cc1`, the results for the EC50 (with Trypanosoma cruzi [7]; in [8]) were 80 nM and more than 10000 nM, respectively.

As to `CC[C@@H]([C@H](C)O)n1ncn(-c2ccc(N3CCN(c4ccc(OC[C@@H]5CO[C@@](Cn6cncn6)(c6ccc(F)cc6F)C5)cc4)CC3)cc2)c1=O` [POSACONAZOLE], the half-life in data set [15] and in [16] was 7 h each time. Moreover, the outcome in the data set on Trypanosoma cruzi [14] was Active.

Regarding `COC(=O)c1ccc(NCc2cncn2Cc2ccccc2Br)cc1-c1ccccc1`, the 50% effective concentration (EC50) in the data set with Trypanosoma cruzi [7] turned out to be 100 nM; in data set [8] it was 10000 nM.

`COC(=O)c1ccc(NCc2cncn2Cc2ccc(Cl)cc2)cc1-c1ccccc1`: the EC50 is 5 nM with Trypanosoma cruzi [7] and 25000 nM in [8].

As for `c1ccc(-c2ccc(Cn3cncc3CNc3ccc(-c4onc5ccccc45)c(-c4ccccc4)c3)cc2)cc1`, the figures for the EC50 (with Trypanosoma cruzi [7]; in [8]) were 50 nM and more than 10000 nM, respectively.

Turning to `O=[N+]([O-])c1ccc(Cn2cncc2CNc2cccc(-c3ccccc3)c2)cc1`, the EC50 in the data set with Trypanosoma cruzi [7] was found to be 100 nM; in data set [8], 10000 nM.

As for `CNC(=O)c1ccc(NCc2cncn2Cc2ccc(-c3ccccc3)cc2N)cc1-c1ccccc1`, the EC50 in the data set with Trypanosoma cruzi [7] is 12 nM; in [8] it was more than 1000 nM.

Turning to `CN(C)C(=O)c1ccc(NCc2cncn2Cc2ccc(-c3ccccc3)cc2)cc1-c1ccccc1`, the EC50 in the data set with Trypanosoma cruzi [7] was 9.3 nM; in data set [8] it was more than 1000 nM.

With `c1ccc(-c2ccc(Cn3cncc3CNc3ccc(N4CCCC4)c(-c4ccccc4)c3)cc2)cc1`, the EC50 with Trypanosoma cruzi [7] was 22 nM; in [8] it was more than 1000 nM.

In the case of `c1ccc(-c2ccc(Cn3cncc3CNc3ccc(-c4cc5ccccc5o4)c(-c4ccccc4)c3)cc2)cc1`, the EC50 with Trypanosoma cruzi [7] was 40 nM; in data set [8], more than 10000 nM.

In the case of `c1ccc(-c2ccc(Cn3cncc3CNc3ccc(N4CCCCC4)c(-c4ccccc4)c3)cc2)cc1`, the EC50 with Trypanosoma cruzi [7] was 23 nM; in data set [8] it was more than 1000 nM.

For the molecule `c1ccc(Cn2cncc2CNc2cccc(-c3ccccc3)c2)cc1`, the EC50 with Trypanosoma cruzi [7] is 360 nM; in [8], more than 750 nM.

On to `Cc1cccc(-c2cccc(NCc3cncn3Cc3ccccc3)c2)c1`, for which the EC50 was 550 nM with Trypanosoma cruzi [7] and more than 1000 nM in data set [8].

On to `Clc1ccc(NCc2cncn2Cc2ccc(-c3ccccc3)cc2)cc1-c1ccccc1`, for which the EC50 was 6 nM with Trypanosoma cruzi [7] and more than 1000 nM in data set [8].

Turning to `COC(=O)c1ccc(NCc2cncn2Cc2ccc(-c3ccccc3)cc2)cc1`, the EC50 with Trypanosoma cruzi [7] was 80 nM; in data set [8] it was more than 10000 nM.

As to `Cc1cccc(-c2cc(NCc3cncn3Cc3ccc(-c4ccccc4)cc3)ccc2-c2nc3ccccc3s2)c1C`, the EC50 is 64 nM in the data set with Trypanosoma cruzi [7] and more than 1000 nM in data set [8].

In the case of `COC(=O)c1ccc(NCc2cncn2Cc2cccc(C(C)(C)C)c2)cc1-c1ccccc1`, the EC50 in the data set on Trypanosoma cruzi [7] was 475 nM; in data set [8], more than 1000 nM.

These data come from ChEMBL document CHEMBL1136968, “Structurally simple inhibitors of lanosterol 14alpha-demethylase are efficacious in a rodent model of acute Chagas disease” (J Med Chem, 2009).
